Laboratory results as given in ChEMBL document CHEMBL1132310, “New 4-aminoquinoline Mannich base antimalarials. 1. Effect of an alkyl substituent in the 5'-position of the 4'-hydroxyanilino side chain” (J Med Chem, 1999).

Tests used:
Plasmodium falciparum [1] = experiment: In vitro inhibitory activity against chloroquine-sensitive Plasmodium falciparum HB3; type: functional, organism-based
Method in brief: (§1)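 Parasites kept in continuous culture in human erythrocytes in RPMI 1640 with 25 mM HEPES, 32 mM NaHCO3 and 10% human serum, gassed 3% O2/4% CO2/93% N2. 48-h assay at 2% parasitemia, 0.5% hematocrit, triplicate. Drugs from DMSO stocks diluted in medium. [3H]hypoxanthine added at 24 h, harvested at 48 h and counted. IC50 by probit interpolation of log dose–response.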

Plasmodium falciparum [2] = experiment: In vitro inhibitory activity against chloroquine-resistant Plasmodium falciparum K1; type: functional, organism-based; method in brief: as §1
[3] = Resistance factor by IC50(K1)/IC50(HB3); type: functional
Method in brief: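 P. falciparum K1 (uncloned, CQ-resistant) and HB3 (sensitive), both from Thailand, were cultured in human erythrocytes in RPMI 1640/HEPES/NaHCO3 with 10% human serum under 3% O2/4% CO2. Assays ran 48 h at 2% parasitemia and 0.5% hematocrit, in triplicate, from DMSO stocks diluted in medium. [3H]hypoxanthine was added at 24 h. IC50 came from probit of the log dose-response curve. The factor is K1 IC50 divided by HB3 IC50.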

[4] = system: Plasmodium berghei (NS strain); experiment: In vivo inhibition of Plasmodium berghei infected male Swiss albino mice (Mus musculus) by intraperitoneal dose; settings: ip
[5] = system: Plasmodium berghei (NS strain); experiment: In vivo inhibition of Plasmodium berghei infected male Swiss albino mice (Mus musculus) by oral dose

SMILES | IC50 (Plasmodium falciparum [1]) | IC50 (Plasmodium falciparum [2]) | Resistance factor [3] | ED50 [4] | ED50 [5]
CCc1cc(Nc2ccnc3cc(Cl)ccc23)cc(CNC(C)(C)C)c1O | 2.97 nM | 7.9 nM | 2.65 | – | –
CC(C)(C)NCc1cc(Nc2ccnc3cc(Cl)ccc23)cc(C(C)(C)C)c1O | 8.35 nM | 21.2 nM | 2.54 | – | –
CC(C)(C)NCc1cc(Nc2ccnc3cc(Cl)ccc23)cc(C2CCCCC2)c1O | 6.8 nM | 14.5 nM | 2.13 | – | –
CC(C)(C)NCc1cc(Nc2ccnc3cc(Cl)ccc23)ccc1O [N-TERT-BUTYL-AMODIAQUINE] | 1.47 nM | 3.43 nM | 2.33 | – | –
Cc1cc(Nc2ccnc3cc(Cl)ccc23)cc(CNC(C)(C)C)c1O | 2.99 nM | 11.2 nM | 3.76 | – | –
CCC(C)c1cc(Nc2ccnc3cc(Cl)ccc23)cc(CNC(C)(C)C)c1O (centres undefined) | 1.97 nM | 5.77 nM | 2.92 | – | –
CCN(CC)Cc1cc(Nc2ccnc3cc(Cl)ccc23)ccc1O.Cl | 2.47 nM | 13.2 nM | 5.35 | 3.3 mg/kg | 1.92 mg/kg
CCCc1cc(Nc2ccnc3cc(Cl)ccc23)cc(CNC(C)(C)C)c1O | 0.98 nM | 1.83 nM | 1.86 | 0.8 mg/kg | 0.56 mg/kg
CC(C)c1cc(Nc2ccnc3cc(Cl)ccc23)cc(CNC(C)(C)C)c1O | 1.24 nM | 1.87 nM | 1.5 | 0.78 mg/kg | 0.38 mg/kg
CCN(CC)CCCC(C)Nc1ccnc2cc(Cl)ccc12 (centres undefined) | – | – | 9.57 | – | –
